One assay has as its system Plasmodium falciparum. Briefly: Antimalarial activity against chloroquine/quinine sensitive Plasmodium falciparum assessed as parasite growth inhibition after 48 hrs. In kind it is functional, organism-based.
In another assay the test system is Clostridium tetani. Briefly: Antibacterial activity against Clostridium tetani MTCC 449 assessed as growth inhibition after 24 to 48 hrs by broth microdilution method. In kind it is functional. (In general: Broth dilution looks for growth in wells or tubes with falling amounts of substance.)
The next assay deals with Aspergillus fumigatus. Briefly: Antifungal activity against Aspergillus fumigatus MTCC 3008 assessed as growth inhibition after 24 to 48 hrs by broth microdilution method. Format: functional. In short, it runs like this: (§1)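 Fungal nutrition used Sabouraud Dextrose broth with inoculum at 10⁸ CFU mL⁻¹ by turbidity. Serial compound dilutions were made in 2% DMSO in water. Growth was noted on subculture after 24 and 48 h. MIC was taken as the highest dilution preventing visible turbidity after spot subculture.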

The next assay concerns Escherichia coli. Put plainly: Antibacterial activity against Escherichia coli MTCC 443 assessed as growth inhibition after 24 to 48 hrs by broth microdilution method. In kind it is functional. In short, it runs like this: (§2)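 Bacteria were grown in Mueller-Hinton broth with inoculum adjusted to 10⁸ CFU mL⁻¹ by turbidity. Compounds were serially diluted in 2% aqueous DMSO and incubated at 37 °C overnight. Growth was checked by subculture at 24 and 48 h. MIC was taken as the highest dilution with no turbidity after spot subculture.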

For the next assay, the system named is Candida albicans. Put plainly: Antifungal activity against Candida albicans MTCC 227 assessed as growth inhibition after 24 to 48 hrs by broth microdilution method. In kind it is functional. Put shortly: as §1
Assay [1] deals with Mycobacterium tuberculosis. Put plainly: Antitubercular activity against Mycobacterium tuberculosis H37Rv assessed as inhibition of colony formation at 100 ug/mL after 2 to 4 weeks by Lowensteine-Jensen method relative to control. Format: functional.
A further assay concerns Bacillus subtilis. Briefly: Antibacterial activity against Bacillus subtilis MTCC 441 assessed as growth inhibition after 24 to 48 hrs by broth microdilution method. Format: functional. In short, it runs like this: as §2
The subject of another assay is Salmonella typhi. Put plainly: Antibacterial activity against Salmonella typhi MTCC 98 assessed as growth inhibition after 24 to 48 hrs by broth microdilution method. In kind it is functional, Salmonella enterica subsp. enterica serovar Typhi. To be noted: Salmonella enterica.
Assay [2] relates to Mycobacterium tuberculosis. Put plainly: Antitubercular activity against Mycobacterium tuberculosis H37Rv assessed as inhibition of colony formation at 250 ug/mL after 2 to 4 weeks by Lowensteine-Jensen method relative to control. In kind it is functional.
In the next assay the test system is Vibrio cholerae. Briefly: Antibacterial activity against Vibrio cholerae MTCC 3906 assessed as growth inhibition after 24 to 48 hrs by broth microdilution method. In kind it is functional.
A further assay deals with Streptococcus pneumoniae. Put plainly: Antibacterial activity against Streptococcus pneumoniae MTCC 1936 assessed as growth inhibition after 24 to 48 hrs by broth microdilution method. Format: functional. Put shortly: as §2

In brackets after ≈: the same amount, converted by molar mass.

Usually IC50 stands for the concentration at which inhibition is half-maximal. What is called MIC is the lowest concentration that inhibits growth of the organism. The inhibition is the relative decrease from the control value, in per cent.

With `COc1ccc(N2C(N)=C(C#N)C(c3c(C)nn(-c4ccccc4)c3-n3ccnc3)C3=C2CC(C)(C)CC3=O)cc1` (stereo not drawn), the 50% inhibitory concentration (IC50) with Plasmodium falciparum came to 0.086 µg/mL (≈ 0.158 µM). The MIC in the assay on Clostridium tetani was found to be 100 µg/mL (≈ 183 µM); with Aspergillus fumigatus, 500 µg/mL (≈ 916 µM); in the assay on Escherichia coli, 200 µg/mL (≈ 367 µM); in the assay with Candida albicans it was 1000 µg/mL (≈ 1830 µM); in the assay with Bacillus subtilis it was 125 µg/mL (≈ 229 µM); in the assay with Salmonella typhi, 100 µg/mL (≈ 183 µM). The MIC was determined as 250 µg/mL (≈ 458 µM) in the assay with Vibrio cholerae and 100 µg/mL (≈ 183 µM) in the assay with Streptococcus pneumoniae. Besides, in assay [1], the inhibition at 100 µg/mL was 88%. Further, the inhibition at 250 µg/mL in assay [2] was found to be 91%.

Take `CCOC(=O)C1=C(N)N(c2ccc(O)cc2)C2=C(C(=O)CCC2)C1c1c(C)nn(-c2ccccc2)c1-n1ccnc1` (stereo not drawn): in the assay on Plasmodium falciparum, the IC50 was 0.067 µg/mL (≈ 0.122 µM). Moreover, the MIC amounted to 200 µg/mL (≈ 363 µM) in the assay with Clostridium tetani; 500 µg/mL (≈ 908 µM) in the assay on Aspergillus fumigatus; 62.5 µg/mL (≈ 114 µM) with Escherichia coli; 500 µg/mL (≈ 908 µM) in the assay on Candida albicans; 200 µg/mL (≈ 363 µM) with Bacillus subtilis; 200 µg/mL (≈ 363 µM) in the assay on Salmonella typhi. The values for the minimal inhibitory concentration (MIC) in the assay on Vibrio cholerae and with Streptococcus pneumoniae were 200 µg/mL (≈ 363 µM) and 250 µg/mL (≈ 454 µM), respectively. Besides, the inhibition at 100 µg/mL in assay [1] was 37%. Further, the inhibition at 250 µg/mL in assay [2] turned out to be 41%.

`Cc1nn(-c2ccccc2)c(-n2ccnc2)c1C1C(C#N)=C(N)N(c2cccc(O)c2)C2=C1C(=O)CC(C)(C)C2` (stereo not drawn): in the assay on Plasmodium falciparum, the half-inhibitory concentration (IC50) worked out at 0.034 µg/mL (≈ 0.064 µM). The MIC with Clostridium tetani stood at 200 µg/mL (≈ 376 µM); with Aspergillus fumigatus, 500 µg/mL (≈ 941 µM); in the assay on Escherichia coli, 200 µg/mL (≈ 376 µM); in the assay with Candida albicans, 1000 µg/mL (≈ 1880 µM); in the assay with Bacillus subtilis, 500 µg/mL (≈ 941 µM); in the assay on Salmonella typhi, 250 µg/mL (≈ 470 µM). The MIC is 62.5 µg/mL (≈ 118 µM) in the assay on Vibrio cholerae and 200 µg/mL (≈ 376 µM) in the assay on Streptococcus pneumoniae. Further, the inhibition at 100 µg/mL in assay [1] was 34%. The inhibition at 250 µg/mL in assay [2] is 38%.

As for `CCOC(=O)C1=C(N)N(c2ccc(O)cc2)C2=C(C(=O)CC(C)(C)C2)C1c1c(C)nn(-c2ccccc2)c1-n1ccnc1` (stereo not drawn), the half-inhibitory concentration (IC50) in the assay on Plasmodium falciparum amounted to 0.096 µg/mL (≈ 0.166 µM). For the same compound, the MIC was 200 µg/mL (≈ 346 µM) in the assay on Clostridium tetani; more than 1000 µg/mL with Aspergillus fumigatus; 200 µg/mL (≈ 346 µM) with Escherichia coli; 500 µg/mL (≈ 864 µM) in the assay with Candida albicans; 62.5 µg/mL (≈ 108 µM) with Bacillus subtilis; 200 µg/mL (≈ 346 µM) in the assay with Salmonella typhi. For the same compound, the minimum inhibitory concentration (MIC) with Vibrio cholerae was determined as 200 µg/mL (≈ 346 µM); with Streptococcus pneumoniae, 250 µg/mL (≈ 432 µM). Moreover, in assay [1], the inhibition at 100 µg/mL was 12%. For the same compound, in assay [2], the inhibition at 250 µg/mL came out at 20%.

`CCOC(=O)C1=C(N)N(c2ccc(Cl)cc2)C2=C(C(=O)CC(C)(C)C2)C1c1c(C)nn(-c2ccccc2)c1-n1ccnc1` (stereo not drawn): the IC50 in the assay with Plasmodium falciparum was 0.057 µg/mL (≈ 0.0955 µM). Also, the minimum inhibitory concentration (MIC) is 125 µg/mL (≈ 209 µM) in the assay on Clostridium tetani; 500 µg/mL (≈ 837 µM) in the assay with Aspergillus fumigatus; 100 µg/mL (≈ 167 µM) in the assay with Escherichia coli; more than 1000 µg/mL in the assay on Candida albicans; 100 µg/mL (≈ 167 µM) with Bacillus subtilis; 100 µg/mL (≈ 167 µM) in the assay on Salmonella typhi. Also, the MIC came to 200 µg/mL (≈ 335 µM) in the assay on Vibrio cholerae and 125 µg/mL (≈ 209 µM) in the assay on Streptococcus pneumoniae. Also, the inhibition at 100 µg/mL in [1] amounted to 58%. For the same compound, the inhibition at 250 µg/mL in assay [2] turned out to be 63%.

`Cc1nn(-c2ccccc2)c(-n2ccnc2)c1C1C(C#N)=C(N)N(c2ccc(Cl)cc2)C2=C1C(=O)CC(C)(C)C2` (stereo not drawn): the concentration for half-maximal inhibition (IC50) in the assay with Plasmodium falciparum is 0.073 µg/mL (≈ 0.133 µM). For the same compound, the MIC in the assay with Clostridium tetani is 125 µg/mL (≈ 227 µM); in the assay on Aspergillus fumigatus, 500 µg/mL (≈ 909 µM); in the assay on Escherichia coli it was 500 µg/mL (≈ 909 µM); with Candida albicans it was more than 1000 µg/mL; with Bacillus subtilis it was 200 µg/mL (≈ 364 µM); in the assay with Salmonella typhi, 500 µg/mL (≈ 909 µM). The results for the minimal inhibitory concentration (MIC) in the assay on Vibrio cholerae and in the assay with Streptococcus pneumoniae were 250 µg/mL (≈ 454 µM) and 125 µg/mL (≈ 227 µM), respectively. Further, the inhibition at 100 µg/mL in assay [1] is 76%. The inhibition at 250 µg/mL in [2] was determined as 84%.

Turning to `Cc1nn(-c2ccccc2)c(-n2ccnc2)c1C1C(C(N)=O)=C(N)N(c2ccc(O)cc2)C2=C1C(=O)CC(C)(C)C2` (stereo not drawn), the IC50 with Plasmodium falciparum amounted to 0.057 µg/mL (≈ 0.104 µM). Further, the minimal inhibitory concentration (MIC) was 250 µg/mL (≈ 455 µM) with Clostridium tetani; 1000 µg/mL (≈ 1820 µM) in the assay with Aspergillus fumigatus; 250 µg/mL (≈ 455 µM) with Escherichia coli; 500 µg/mL (≈ 910 µM) in the assay with Candida albicans; 200 µg/mL (≈ 364 µM) in the assay with Bacillus subtilis; 125 µg/mL (≈ 227 µM) in the assay on Salmonella typhi. Besides, the MIC in the assay with Vibrio cholerae and in the assay on Streptococcus pneumoniae was 250 µg/mL (≈ 455 µM) each time. Also, the inhibition at 100 µg/mL in assay [1] stood at 61%. Moreover, the inhibition at 250 µg/mL in [2] was determined as 70%.

Turning to `Cc1ccc(N2C(N)=C(C(N)=O)C(c3c(C)nn(-c4ccccc4)c3-n3ccnc3)C3=C2CC(C)(C)CC3=O)cc1` (stereo not drawn), the IC50 in the assay on Plasmodium falciparum amounted to 1.02 µg/mL (≈ 1.87 µM). Besides, the MIC with Clostridium tetani is 200 µg/mL (≈ 365 µM); in the assay on Aspergillus fumigatus, 250 µg/mL (≈ 456 µM); in the assay with Escherichia coli, 200 µg/mL (≈ 365 µM); with Candida albicans, more than 1000 µg/mL; in the assay with Bacillus subtilis, 250 µg/mL (≈ 456 µM); in the assay with Salmonella typhi it was 200 µg/mL (≈ 365 µM). Moreover, the MIC in the assay on Vibrio cholerae and in the assay with Streptococcus pneumoniae was 250 µg/mL (≈ 456 µM) each time. Further, in assay [1], the inhibition at 100 µg/mL turned out to be 30%. Further, in assay [2], the inhibition at 250 µg/mL worked out at 35%.

(Values after ChEMBL document CHEMBL3232885, “Synthesis, characterization and pharmacological screening of some novel 5-imidazopyrazole incorporated polyhydroquinoline derivatives” (Eur J Med Chem, 2014).)
